# ChEMBL document CHEMBL1157465, “Design, synthesis, and biological evaluation of novel 3-aryl-4-(1H-indole-3yl)-1,5-dihydro-2H-pyrrole-2-ones as vascular endothelial growth factor receptor (VEGF-R) inhibitors” (J Med Chem, 2008)
# Columns and labels:
# [1] = biological target: T1, Receptor-type tyrosine-protein kinase FLT3 (Homo sapiens, UniProt P36888); experiment: Inhibition of human recombinant FLT3
# T1 sequence (P36888 whole entry): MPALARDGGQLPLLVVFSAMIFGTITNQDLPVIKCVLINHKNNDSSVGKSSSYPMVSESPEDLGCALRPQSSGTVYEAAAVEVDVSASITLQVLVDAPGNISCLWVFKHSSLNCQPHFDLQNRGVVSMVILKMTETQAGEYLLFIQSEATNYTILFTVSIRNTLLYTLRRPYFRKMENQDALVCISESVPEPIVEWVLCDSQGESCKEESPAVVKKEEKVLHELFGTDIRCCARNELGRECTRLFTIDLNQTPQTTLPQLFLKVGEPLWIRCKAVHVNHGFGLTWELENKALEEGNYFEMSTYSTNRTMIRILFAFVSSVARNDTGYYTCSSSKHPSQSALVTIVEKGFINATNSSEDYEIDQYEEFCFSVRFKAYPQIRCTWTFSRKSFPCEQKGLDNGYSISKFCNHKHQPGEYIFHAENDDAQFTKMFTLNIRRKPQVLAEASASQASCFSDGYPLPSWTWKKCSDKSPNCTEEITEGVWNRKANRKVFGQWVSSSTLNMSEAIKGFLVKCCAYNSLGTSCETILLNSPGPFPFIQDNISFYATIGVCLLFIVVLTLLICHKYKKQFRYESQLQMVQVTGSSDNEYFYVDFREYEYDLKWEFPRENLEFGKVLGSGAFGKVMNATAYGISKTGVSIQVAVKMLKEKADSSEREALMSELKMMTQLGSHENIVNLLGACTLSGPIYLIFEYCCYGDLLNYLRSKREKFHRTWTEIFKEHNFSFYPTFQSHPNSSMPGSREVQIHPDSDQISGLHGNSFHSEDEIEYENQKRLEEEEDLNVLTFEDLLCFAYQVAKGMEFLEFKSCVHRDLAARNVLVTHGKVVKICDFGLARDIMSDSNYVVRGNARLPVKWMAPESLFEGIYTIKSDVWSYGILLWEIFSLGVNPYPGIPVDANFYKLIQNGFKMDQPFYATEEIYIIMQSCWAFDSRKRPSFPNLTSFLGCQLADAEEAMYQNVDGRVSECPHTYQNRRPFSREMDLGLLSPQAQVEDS
# Method in brief: (§1)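 Human kinases expressed in Sf9 cells via baculovirus as GST or His fusions and affinity purified. 33PanQinase assay in 60 mM HEPES-NaOH pH 7.5, 3 mM MgCl2, 3 mM MnCl2, 3 µM orthovanadate, 1.2 mM DTT, 1 µM [γ-33P]ATP, 1% DMSO; 30 °C, 80 min. Substrates: poly(Glu,Tyr) 4:1 for ERBB2, IGF1-R and SRC; poly(Ala,Glu,Lys,Tyr) 6:2:5:1 for FLT3. IC50 from 10 concentrations by scintillation counting.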
# [2] = biological target: Vascular endothelial growth factor receptor 2 (Homo sapiens, UniProt P35968); experiment: Inhibition of human recombinant VEGFR2
# Method in brief: (§2)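 Recombinant human tyrosine kinases (EPHB4, TIE2, VEGF-R2, VEGF-R3), expressed in Sf9 insect cells as GST- or His-fusions, with poly(Glu,Tyr) 4:1 as substrate. Conditions: 1 µM [γ-33P]ATP, pH 7.5 HEPES buffer with Mg/Mn, DTT and vanadate, 30 °C for 80 min, 1% DMSO. Ten concentrations were tested and IC50 came from scintillation counting of incorporated 33P.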
# [3] = biological target: Vascular endothelial growth factor receptor 3 (Homo sapiens, UniProt P35916); experiment: Inhibition of human recombinant VEGFR3; method in brief: as §2
# Angiopoietin-1 receptor = Angiopoietin-1 receptor (Homo sapiens, UniProt Q02763); experiment: Inhibition of human recombinant TIE2; method in brief: as §2
# [4] = biological target: Proto-oncogene tyrosine-protein kinase Src (Homo sapiens, UniProt P12931); experiment: Inhibition of human recombinant SRC; method in brief: as §1
# [5] = biological target: T2, Serine/threonine-protein kinase PLK4 (Homo sapiens, UniProt O00444); experiment: Inhibition of human recombinant SAK
# T2 sequence (O00444 whole entry): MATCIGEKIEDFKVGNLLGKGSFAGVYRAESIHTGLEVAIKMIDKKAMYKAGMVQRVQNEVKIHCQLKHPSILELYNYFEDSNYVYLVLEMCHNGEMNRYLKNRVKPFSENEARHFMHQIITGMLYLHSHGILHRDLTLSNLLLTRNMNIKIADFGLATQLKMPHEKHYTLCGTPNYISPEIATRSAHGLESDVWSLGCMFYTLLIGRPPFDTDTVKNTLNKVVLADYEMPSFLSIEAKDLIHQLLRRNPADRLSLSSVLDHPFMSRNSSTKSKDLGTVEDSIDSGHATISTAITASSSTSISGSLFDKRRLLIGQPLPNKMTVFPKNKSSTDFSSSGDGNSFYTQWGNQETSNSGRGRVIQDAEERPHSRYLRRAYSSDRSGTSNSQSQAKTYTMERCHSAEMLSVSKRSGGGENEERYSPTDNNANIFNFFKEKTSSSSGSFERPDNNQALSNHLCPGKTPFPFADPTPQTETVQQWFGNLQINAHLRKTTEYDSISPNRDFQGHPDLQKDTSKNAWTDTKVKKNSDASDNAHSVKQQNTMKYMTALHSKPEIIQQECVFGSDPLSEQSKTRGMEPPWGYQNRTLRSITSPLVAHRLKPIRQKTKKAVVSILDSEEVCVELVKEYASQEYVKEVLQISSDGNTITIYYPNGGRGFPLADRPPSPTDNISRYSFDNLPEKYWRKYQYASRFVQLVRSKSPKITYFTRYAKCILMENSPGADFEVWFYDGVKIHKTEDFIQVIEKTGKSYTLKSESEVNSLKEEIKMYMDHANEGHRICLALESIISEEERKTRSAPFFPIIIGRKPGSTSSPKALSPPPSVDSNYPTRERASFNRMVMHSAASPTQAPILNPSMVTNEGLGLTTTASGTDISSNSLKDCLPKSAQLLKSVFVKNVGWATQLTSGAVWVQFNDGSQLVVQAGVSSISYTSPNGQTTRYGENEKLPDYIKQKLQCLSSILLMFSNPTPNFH
# Method in brief: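 Human kinase expressed from cDNA in Sf9 cells (baculovirus) as GST- or His-tagged protein, affinity-purified. 10 compound concentrations, 1% DMSO final, 30 °C for 80 min. Stopped with H₃PO₄, 33P incorporation counted, IC50 derived.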
# Focal adhesion kinase 1 = Focal adhesion kinase 1 (Homo sapiens, UniProt Q05397); experiment: Inhibition of human recombinant FAK
# Aurora kinase A = biological target: T3, Aurora kinase A (Homo sapiens, UniProt O14965); experiment: Inhibition of human recombinant Aurora A
# T3 sequence (O14965 whole entry): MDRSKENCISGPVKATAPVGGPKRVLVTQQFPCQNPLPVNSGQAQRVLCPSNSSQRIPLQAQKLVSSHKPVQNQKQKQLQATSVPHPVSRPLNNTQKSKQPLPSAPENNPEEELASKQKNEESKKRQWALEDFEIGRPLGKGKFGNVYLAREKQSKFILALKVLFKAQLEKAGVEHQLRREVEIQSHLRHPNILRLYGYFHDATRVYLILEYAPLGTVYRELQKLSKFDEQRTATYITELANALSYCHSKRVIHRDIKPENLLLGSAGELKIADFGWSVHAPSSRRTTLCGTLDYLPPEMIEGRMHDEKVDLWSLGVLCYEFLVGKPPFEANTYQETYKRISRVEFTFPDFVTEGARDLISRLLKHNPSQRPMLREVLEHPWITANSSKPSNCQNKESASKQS
# Method in brief: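 Aurora-A or Aurora-B, human cDNA expressed in Sf9 cells as tagged recombinant protein, phosphorylating Tetra(LRRWSLG). Reactions used 60 mM HEPES pH 7.5, Mg2+/Mn2+ (3 mM each), 1.2 mM DTT, vanadate and 1 µM [γ-33P]ATP, ran 80 min at 30 °C and were stopped with 2% H3PO4.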
# Homo sapiens = species: Homo sapiens; experiment: Antiangiogenic activity in VEGF-induced HLMEC assessed as sprouts per bead at 1.3 uM after 24 hrs by sprouting assay; assay type: functional
# Method in brief: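 HLMEC seeded on cytodex-3 microcarrier beads and embedded in 3D fibrinogen gel with 20 ng/mL VEGF plus compound at a final 1.3 or 2.6 µM (from 1 mM DMSO stock). Gel polymerised with 0.65 U/mL thrombin and overlaid with MCDB131, 5% FCS, 5% human serum and 200 U/mL Trasylol. Negative control: gel without growth factors. After 24 h, fixed in 1% PFA; sprouts per 50 beads counted microscopically. Triplicates per condition, n = 9 experiments.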
# [6] = biological target: T4, NUAK family SNF1-like kinase 1 (Homo sapiens, UniProt O60285); experiment: Inhibition of human recombinant ARK5
# T4 sequence (O60285 whole entry): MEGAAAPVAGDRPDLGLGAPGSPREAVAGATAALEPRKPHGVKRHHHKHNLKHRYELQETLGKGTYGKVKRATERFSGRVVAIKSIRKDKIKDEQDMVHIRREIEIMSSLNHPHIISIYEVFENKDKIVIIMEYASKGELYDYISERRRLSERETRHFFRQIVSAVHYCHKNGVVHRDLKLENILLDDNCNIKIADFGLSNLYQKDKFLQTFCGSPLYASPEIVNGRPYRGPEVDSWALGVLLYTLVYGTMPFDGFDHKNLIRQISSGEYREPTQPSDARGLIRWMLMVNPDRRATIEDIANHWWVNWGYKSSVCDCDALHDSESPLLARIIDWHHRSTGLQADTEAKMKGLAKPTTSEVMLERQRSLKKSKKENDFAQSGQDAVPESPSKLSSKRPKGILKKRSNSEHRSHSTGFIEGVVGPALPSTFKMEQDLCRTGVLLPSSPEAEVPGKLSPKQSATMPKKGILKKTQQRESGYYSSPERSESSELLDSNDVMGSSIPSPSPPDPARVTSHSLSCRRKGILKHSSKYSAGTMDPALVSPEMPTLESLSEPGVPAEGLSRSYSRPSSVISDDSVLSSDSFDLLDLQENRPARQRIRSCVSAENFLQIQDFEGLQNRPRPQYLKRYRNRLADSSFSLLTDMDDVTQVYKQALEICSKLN
# Method in brief: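 Human ARK5 made in Sf9 cells by baculovirus (GST- or His-tagged, affinity-purified) and read by autophosphorylation in a 33PanQinase radiometric assay. Buffer: 60 mM HEPES-NaOH pH 7.5, 3 mM MgCl2, 3 mM MnCl2, 3 µM orthovanadate, 1.2 mM DTT, PEG20000 and 1 µM [γ-33P]ATP.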
# Sequence of Angiopoietin-1 receptor (Q02763 whole entry): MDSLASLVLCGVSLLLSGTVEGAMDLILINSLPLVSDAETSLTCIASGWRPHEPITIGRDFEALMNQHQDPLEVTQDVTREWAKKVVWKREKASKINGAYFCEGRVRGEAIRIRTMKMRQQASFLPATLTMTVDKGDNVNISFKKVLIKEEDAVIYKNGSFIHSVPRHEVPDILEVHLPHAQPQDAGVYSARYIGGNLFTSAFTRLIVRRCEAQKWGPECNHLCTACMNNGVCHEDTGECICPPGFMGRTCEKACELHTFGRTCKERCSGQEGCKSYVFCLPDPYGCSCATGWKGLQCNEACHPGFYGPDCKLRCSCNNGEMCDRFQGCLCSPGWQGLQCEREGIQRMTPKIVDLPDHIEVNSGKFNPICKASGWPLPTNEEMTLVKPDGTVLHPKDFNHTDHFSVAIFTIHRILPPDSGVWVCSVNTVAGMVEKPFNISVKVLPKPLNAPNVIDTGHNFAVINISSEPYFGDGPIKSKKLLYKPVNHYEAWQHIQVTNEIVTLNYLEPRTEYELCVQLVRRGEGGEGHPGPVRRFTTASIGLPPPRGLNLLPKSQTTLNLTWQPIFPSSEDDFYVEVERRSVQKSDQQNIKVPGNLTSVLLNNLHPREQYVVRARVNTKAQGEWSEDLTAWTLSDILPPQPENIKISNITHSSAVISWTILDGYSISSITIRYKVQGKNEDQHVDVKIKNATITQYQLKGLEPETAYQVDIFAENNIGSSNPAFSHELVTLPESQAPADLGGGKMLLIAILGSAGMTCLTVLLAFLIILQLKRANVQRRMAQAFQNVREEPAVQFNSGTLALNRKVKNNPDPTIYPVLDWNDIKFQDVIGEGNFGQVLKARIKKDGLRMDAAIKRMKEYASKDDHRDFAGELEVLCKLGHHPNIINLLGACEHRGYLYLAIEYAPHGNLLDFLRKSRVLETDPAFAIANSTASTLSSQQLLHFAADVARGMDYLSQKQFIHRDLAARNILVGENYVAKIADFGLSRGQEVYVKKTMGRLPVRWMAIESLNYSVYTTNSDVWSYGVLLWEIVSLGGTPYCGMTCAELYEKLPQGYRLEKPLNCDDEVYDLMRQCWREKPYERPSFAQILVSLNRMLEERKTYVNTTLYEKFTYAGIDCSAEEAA
# Sequence of Vascular endothelial growth factor receptor 3 (P35916 whole entry): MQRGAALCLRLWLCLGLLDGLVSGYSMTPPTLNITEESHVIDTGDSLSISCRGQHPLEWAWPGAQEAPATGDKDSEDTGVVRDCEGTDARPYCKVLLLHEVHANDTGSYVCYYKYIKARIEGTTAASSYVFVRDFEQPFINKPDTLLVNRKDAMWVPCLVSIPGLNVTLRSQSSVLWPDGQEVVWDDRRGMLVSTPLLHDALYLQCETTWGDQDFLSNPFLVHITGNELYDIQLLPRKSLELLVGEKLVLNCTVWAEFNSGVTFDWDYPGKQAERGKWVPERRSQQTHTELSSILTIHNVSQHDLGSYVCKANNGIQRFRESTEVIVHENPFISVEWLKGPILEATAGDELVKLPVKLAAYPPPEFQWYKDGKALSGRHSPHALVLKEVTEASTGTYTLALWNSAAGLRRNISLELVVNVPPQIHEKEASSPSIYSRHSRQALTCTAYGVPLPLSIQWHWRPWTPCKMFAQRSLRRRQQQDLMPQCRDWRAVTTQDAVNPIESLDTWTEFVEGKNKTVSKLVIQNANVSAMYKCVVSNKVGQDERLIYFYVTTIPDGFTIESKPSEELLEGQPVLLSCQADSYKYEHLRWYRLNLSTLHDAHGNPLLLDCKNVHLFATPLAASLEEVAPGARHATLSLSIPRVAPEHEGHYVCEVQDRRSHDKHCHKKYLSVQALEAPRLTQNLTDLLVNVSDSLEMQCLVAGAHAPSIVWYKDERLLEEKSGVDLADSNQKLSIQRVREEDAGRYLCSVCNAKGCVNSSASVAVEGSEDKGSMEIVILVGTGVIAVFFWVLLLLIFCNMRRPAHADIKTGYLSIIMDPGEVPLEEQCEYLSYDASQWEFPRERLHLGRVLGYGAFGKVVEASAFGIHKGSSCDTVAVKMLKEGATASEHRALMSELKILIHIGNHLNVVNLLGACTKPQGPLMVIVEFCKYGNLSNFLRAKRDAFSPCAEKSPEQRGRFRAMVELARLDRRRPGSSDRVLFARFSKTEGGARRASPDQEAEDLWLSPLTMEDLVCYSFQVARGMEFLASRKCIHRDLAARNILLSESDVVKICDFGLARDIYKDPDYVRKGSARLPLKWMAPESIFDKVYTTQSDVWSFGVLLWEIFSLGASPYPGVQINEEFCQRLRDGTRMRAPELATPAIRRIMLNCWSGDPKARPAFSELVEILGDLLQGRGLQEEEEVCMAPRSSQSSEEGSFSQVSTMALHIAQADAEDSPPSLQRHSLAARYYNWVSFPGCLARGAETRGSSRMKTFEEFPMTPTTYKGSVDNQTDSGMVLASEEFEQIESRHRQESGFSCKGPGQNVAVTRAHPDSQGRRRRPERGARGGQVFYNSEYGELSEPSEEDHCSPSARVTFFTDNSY
# Sequence of Vascular endothelial growth factor receptor 2 (P35968 whole entry, the tested form may be a part): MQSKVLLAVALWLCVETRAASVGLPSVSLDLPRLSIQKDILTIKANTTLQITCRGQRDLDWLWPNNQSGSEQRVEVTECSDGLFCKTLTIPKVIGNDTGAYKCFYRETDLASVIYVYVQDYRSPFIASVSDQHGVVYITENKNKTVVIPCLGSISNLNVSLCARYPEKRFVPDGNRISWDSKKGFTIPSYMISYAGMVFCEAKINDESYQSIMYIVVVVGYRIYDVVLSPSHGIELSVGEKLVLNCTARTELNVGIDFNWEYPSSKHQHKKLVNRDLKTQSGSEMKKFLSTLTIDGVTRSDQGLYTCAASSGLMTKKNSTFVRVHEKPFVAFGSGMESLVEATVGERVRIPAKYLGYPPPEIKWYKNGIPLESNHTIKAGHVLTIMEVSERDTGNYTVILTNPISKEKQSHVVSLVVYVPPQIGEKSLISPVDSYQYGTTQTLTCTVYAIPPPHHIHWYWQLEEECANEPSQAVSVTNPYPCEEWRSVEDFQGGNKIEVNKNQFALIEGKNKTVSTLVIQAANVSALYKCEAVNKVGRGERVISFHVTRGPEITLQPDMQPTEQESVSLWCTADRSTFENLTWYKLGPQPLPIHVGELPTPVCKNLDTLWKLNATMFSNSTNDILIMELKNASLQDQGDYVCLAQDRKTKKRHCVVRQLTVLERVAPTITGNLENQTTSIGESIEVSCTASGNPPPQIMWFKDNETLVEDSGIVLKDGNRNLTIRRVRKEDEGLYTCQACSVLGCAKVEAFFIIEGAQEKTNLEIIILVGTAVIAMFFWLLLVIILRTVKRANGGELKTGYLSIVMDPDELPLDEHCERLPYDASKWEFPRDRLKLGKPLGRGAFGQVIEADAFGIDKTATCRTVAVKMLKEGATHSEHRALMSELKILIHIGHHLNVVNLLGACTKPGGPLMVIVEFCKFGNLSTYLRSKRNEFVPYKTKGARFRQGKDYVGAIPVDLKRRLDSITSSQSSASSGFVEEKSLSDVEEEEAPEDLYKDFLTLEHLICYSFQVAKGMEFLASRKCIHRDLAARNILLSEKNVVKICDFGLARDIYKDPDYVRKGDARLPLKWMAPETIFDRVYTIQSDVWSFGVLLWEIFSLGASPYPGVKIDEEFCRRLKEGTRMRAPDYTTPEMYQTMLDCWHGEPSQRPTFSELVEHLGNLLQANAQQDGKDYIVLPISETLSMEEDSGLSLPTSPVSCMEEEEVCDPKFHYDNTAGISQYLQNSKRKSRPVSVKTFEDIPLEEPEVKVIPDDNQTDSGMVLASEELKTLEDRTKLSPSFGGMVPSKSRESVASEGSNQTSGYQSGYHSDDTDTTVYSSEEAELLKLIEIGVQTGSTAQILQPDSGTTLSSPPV
# Sequence of Proto-oncogene tyrosine-protein kinase Src (P12931 2-536 limits assumed): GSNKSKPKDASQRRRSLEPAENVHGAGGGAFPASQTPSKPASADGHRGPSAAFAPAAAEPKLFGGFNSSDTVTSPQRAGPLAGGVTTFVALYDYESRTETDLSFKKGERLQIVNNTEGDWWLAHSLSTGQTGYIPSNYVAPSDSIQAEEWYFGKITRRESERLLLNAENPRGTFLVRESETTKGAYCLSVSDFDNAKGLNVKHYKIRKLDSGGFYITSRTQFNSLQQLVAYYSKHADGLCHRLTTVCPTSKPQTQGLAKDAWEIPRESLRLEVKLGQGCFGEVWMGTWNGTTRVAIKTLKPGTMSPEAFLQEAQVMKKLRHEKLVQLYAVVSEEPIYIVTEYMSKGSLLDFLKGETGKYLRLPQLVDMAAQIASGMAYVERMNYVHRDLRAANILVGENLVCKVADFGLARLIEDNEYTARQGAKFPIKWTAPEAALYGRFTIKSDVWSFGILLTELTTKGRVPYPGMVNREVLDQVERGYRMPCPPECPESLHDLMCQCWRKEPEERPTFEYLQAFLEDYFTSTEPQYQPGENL
IC50 [1] [µM],IC50 [2] [µM],IC50 [3] [µM],IC50 (Angiopoietin-1 receptor) [µM],IC50 [4] [µM],IC50 [5] [µM],IC50 (Focal adhesion kinase 1) [µM],IC50 (Aurora kinase A) [µM],IC50 [6] [µM],SMILES,inhibition (Homo sapiens) [%]
–,5.3,3.6,24,40,35,28,29,–,CCOCn1cc(C2=C(c3cc(OC)c(OC)c(OC)c3)C(=O)NC2)c2ccccc21,–
25,2.3,3.2,25,–,–,35,–,–,COCn1cc(C2=C(c3cc(OC)c(OC)c(OC)c3)C(=O)NC2)c2ccccc21,42
14,31,18,48,39,46,–,–,3.6,COc1ccc(C2=C(c3cn(C)c4ccccc34)C(=O)NC2)cc1,–

SMILES,IC50 [1] [µM],IC50 [2] [µM],IC50 [3] [µM],IC50 (Angiopoietin-1 receptor) [µM],IC50 [4] [µM],IC50 [5] [µM],IC50 (Focal adhesion kinase 1) [µM],IC50 (Aurora kinase A) [µM],IC50 [6] [µM],inhibition (Homo sapiens) [%]
COc1cc(C2=C(c3c[nH]c4ccccc34)C(O)NC2=O)cc(OC)c1OC (stereo not drawn),44,5.9,3.4,–,–,–,–,–,–,–
